Measured values taken from ChEMBL document CHEMBL1123318, “(S)-3-[(benzyloxy)methyl]morpholine hydrochloride: a nonstimulant appetite suppressant without conventional neurotransmitter releasing properties” (J Med Chem, 1986).

Experiments:
[1] = system: Canis familiaris; assay: Compound was evaluated for mean reduction in food intake in dogs at a dose 15 mg/kg at 2 hour after dosing for the first 3 days; format: functional, Canis lupus familiaris
Procedure, shortened: (§1)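 Chronic regime: three beagle dogs on a daily 4-h meat feeding period were given a daily oral dose for 3 weeks. Food intake was measured 2 h after dosing. The mean % reduction versus control intake was compared between the first 3 and the last 3 days of the test.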

[2] = species on record: Rattus norvegicus; assay: Compound was found to have no effect on the release or uptake of serotonin at in rat brain synaptosomes; Inactive; format: functional
[3] = system: Canis familiaris; assay: Compound was evaluated for mean reduction in food in take in dogs at 2 hour after dosing; format: functional, Canis lupus familiaris
Procedure, shortened: (§2)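 Mature beagle dogs were trained to a daily 4-h feeding period with free access to meat. Groups of three received oral drug in soft gelatin capsules 1 h before feeding, and controls received empty capsules. All dogs got placebo on days 1–2, then drug or placebo on days 3–5. Leftover food was weighed at 1 and 2 h. Per-dog % change was taken against the days 1–2 mean, then averaged over days 3–5 and per group.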

[4] = species on record: Rattus norvegicus; assay: Compound was found to have no effect on the release or uptake of dopamine at in rat brain synaptosomes; Inactive; format: functional
[5] = system: Canis familiaris; assay: Compound was evaluated for mean reduction in food intake in dogs at 1 hour after dosing; format: functional, Canis lupus familiaris; procedure, shortened: as §2
[6] = species on record: Rattus norvegicus; assay: Compound was found to have no effect on the release or uptake of noradrenaline at in rat brain synaptosomes; Inactive; format: functional
[7] = system: Canis familiaris; assay: Compound was evaluated for mean reduction in food intake in dogs at a dose 15 mg/kg at 2 hour after dosing for the last 3 days; format: functional, Canis lupus familiaris; procedure, shortened: as §1
[8] = species on record: Canis familiaris; assay: Compound was evaluated for oral ED50 for appetite suppression in dogs.; format: functional; conditions: Canis lupus familiaris
Procedure, shortened: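 ED50 for the 1-h food intake effect: five pairs of trained beagle dogs were randomly allocated to oral 5, 10, 15 or 20 mg/kg or to an undosed placebo pair. Treatments ran on successive days in a Latin Square design, and food was weighed 1 h into the feeding period.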

[9] = system: Canis familiaris; assay: Compound was evaluated for mean increase in food intake in dogs at 1 hour after oral administration at a dose 10 mg/kg; format: functional, Canis lupus familiaris; procedure, shortened: as §2
[10] = system: Canis familiaris; assay: Compound was evaluated for mean increase in food intake in dogs after oral administration at a dose 3 mg/kg; format: functional, Canis lupus familiaris
[11] = system: Canis familiaris; assay: Compound was evaluated for mean reduction in food intake in three dogs at a dose 3 mg/kg orally for 3 weeks at 2 hour after dosing for the first 3 days; format: functional, Canis lupus familiaris; conditions: route oral; procedure, shortened: as §1

Structure (SMILES)	Reduction [1] [%]	IC50 [2] [µM]	Reduction [3] [%]	IC50 [4] [µM]	Reduction [5] [%]	IC50 [6] [µM]	Reduction [7] [%]	ED50 [8] [mg/kg]	Increase [9] [%]	Increase [10] [%]	Reduction [11] [%]
Cl.c1ccc(COC[C@H]2COCCN2)cc1	53	> 10	47	> 10	51	> 10	56	12	–	–	–
Cl.c1ccc(COC[C@@H]2COCCN2)cc1	–	–	–	–	–	–	–	–	13	–	–
CCN(CC)C(C)C(=O)c1ccccc1.Cl (configuration not stated) [DIETHYLPROPION HYDROCHLORIDE]	–	–	–	–	–	–	–	2	–	5	86
